In ChEMBL document CHEMBL1147044, “Design of helical, oligomeric HIV-1 fusion inhibitor peptides with potent activity against enfuvirtide-resistant virus” (Proc Natl Acad Sci U S A, 2007):

Legend:
[1] = system: Human immunodeficiency virus 1; assay: Antiviral activity against HIV1 3B infected in human PBMCs by reverse transcriptase assay; format: functional, organism-based; conditions: Human immunodeficiency virus 1, 3B
Outline: (§1)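 CD8-depleted activated PBMC targets infected at high MOI by spinoculation; infected cells incubated with uninfected targets at 2 × 10⁵ cells per well with serially diluted peptide for 9 days. Fresh compound added and samples taken every 2–3 days. Replication read by reverse transcriptase assay; IC50 from reduction in RT signal relative to infected untreated wells.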

[2] = system: Human immunodeficiency virus 1; assay: Antiviral activity against HIV1 098-T1249 isolate infected in human PBMCs by reverse transcriptase assay; format: functional, organism-based; outline: as §1
[3] = Clearance in cynomolgus monkey at 1 to 2 mg/kg, iv; format: ADME, organism-based, Macaca fascicularis; set-up: dose 1-2 mg/kg, route intravenous; conditions: in vivo
Outline: (§2)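 Male cynomolgus monkeys received a single i.v. dose of about 1–2 mg/kg in isotonic phosphate-mannitol vehicle, given as cassettes (typically n ≤ 8). Plasma was protein-precipitated with 0.5% formic acid in acetonitrile and peptide measured by reversed-phase HPLC. Parameters were fitted with mono- or biexponential models.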

[4] = system: Human immunodeficiency virus 1; assay: Binding affinity to HIV1 gp41 heptad repeat 1 region assessed as thermal stability of HR1/HR2 peptide bundle complex at 1 uM in presence of 8M urea
[5] = system: Human immunodeficiency virus 1; assay: Antiviral activity against HIV1 098-T20 isolate infected in human PBMCs by reverse transcriptase assay; format: functional, organism-based; outline: as §1
[6] = Half life in cynomolgus monkey at 1 to 2 mg/kg, iv; format: ADME, organism-based, Macaca fascicularis; set-up: dose 1-2 mg/kg, route intravenous; conditions: in vivo; outline: as §2
[7] = system: Human immunodeficiency virus 1; assay: Antiviral activity against HIV1 098 isolate infected in human PBMCs by reverse transcriptase assay; format: functional, organism-based; outline: as §1
[8] = system: Human immunodeficiency virus 1; assay: Antiviral activity against HIV1 098-T651 isolate infected in human PBMCs by reverse transcriptase assay; format: functional, organism-based; outline: as §1

IC50 [1] [µg/mL]	IC50 [2] [µg/mL]	clearance [3] [mL/min/kg]	Tm [4] [°C]	IC50 [5] [µg/mL]	half-life [6] [h]	IC50 [7] [µg/mL]	IC50 [8] [µg/mL]	Substance
0.022	0.046	0.0667	85	0.093	28.6	0.049	0.242	H-TTWEAWDRAIAEYAARIEALIRAAQEQQEKLEAVLREL-OH
0.03	0.147	0.133	82	0.084	8.6	0.054	0.242	H-TTWEAWDRAIAEYAARIEALIRALQELQEKNEAALREL-OH
0.006	0.072	1.43	78	0.022	1.2	0.013	1.31	H-TTWEAWDRAIAEYAARIEALIRASQEQQEKNEAELREL-OH

The next lines start with the substance.

Substance	IC50 [1] [µg/mL]	IC50 [2] [µg/mL]	clearance [3] [mL/min/kg]	Tm [4] [°C]	IC50 [5] [µg/mL]	half-life [6] [h]	IC50 [7] [µg/mL]	IC50 [8] [µg/mL]
H-TTWEAWDRAIAEYAARIEALIRALQEQQEKNEAILREL-OH	0.019	0.038	0.2	85	0.079	12.4	0.043	0.196
enfuvirtide	0.006	55	0.667	< 5	0.526	8.8	0.05	47.8
